Source: publication PMC8764296 (International Journal of Nanomedicine, 2022)

Assay: Liver microsomal stability
Assay type: in vitro ADME
Settings: mouse liver microsomes 0.5 mg/mL, 50 μM, 37 °C, 4 hours incubation
Procedure, shortened: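 Compound at 50 μM (in vehicle or micelles), with coumarin as control, was preincubated 5 min at 37 °C with mouse liver microsomes (0.5 mg/mL) in PBS pH 7.4. Reactions were started with an NADPH-generating system (3 mM NADPH, 7.2 mM MgCl2, 6 mM G6P, 3 unit G6PDH) and sampled at 0, 5, 30 min and 1, 2, 4 h. Samples were DMSO-extracted for HPLC. ke from lnC versus t gave t1/2 and CL. Triplicate, mean and SD.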

- level remaining in liver microsome: 10.7 ± 2.2%
SMILES: O=c1ccc2ccccc2o1 [Coumarin]
